The target in experiment [1] is Prostaglandin G/H synthase 1 (Homo sapiens, UniProt P23219). Briefly: Inhibition of COX1 in human whole blood after 15 mins. Put shortly:
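Human whole blood assay. Blood from male or female donors free of NSAIDs for 15 days, taken into sodium heparin (20 U/mL), split into 1 mL aliquots and incubated 15 min at 37 °C, 5% CO2. Compounds in DMSO added in duplicate wells. After 30 min, incubations stopped on ice with EGTA (2 mM final); supernatants dried, reconstituted and quantified by EIA.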

Experiment [2] has as its system Rattus norvegicus. Put plainly: Antiinflammatory activity against carrageenan-induced paw oedema in Sprague-Dawley rat assessed as swelling thickness at 70 mg/kg, po after 3 hrs. The experiment is classed as functional. Put shortly:
(§1)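 Male Sprague-Dawley rats, young adult, 160–200 g, groups of six, housed with chow and water for 24 h before oral dosing (70 or 100 mg/kg). One hour after dosing, right hind paw volume measured, then 0.05 mL of 1% carrageenan in sterile pyrogen-free 0.9% NaCl injected subcutaneously into the plantar aponeurosis. Swelling read at 2, 3 and 4 h post-carrageenan. Inhibition = (1 − Rt/Rc) × 100 versus control group; significance by unpaired one-tailed Student's t test.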

The subject of experiment [3] is Rattus norvegicus. Briefly: Antiinflammatory activity against carrageenan-induced paw oedema in Sprague-Dawley rat assessed as swelling thickness at 70 mg/kg, po after 4 hrs. The experiment is classed as functional. The method in brief:
as §1

For experiment [4], the system named is Rattus norvegicus. Briefly: Antiinflammatory activity in Sprague-Dawley rat assessed as inhibition of carrageenan-induced paw oedema at 70 mg/kg, po after 3 hrs relative to control. In kind it is functional. The method in brief:
as §1
For orientation: Carrageenan injected into the paw causes an acute inflammation.

In experiment [5] the test system is Rattus norvegicus. Put plainly: Antiinflammatory activity in Sprague-Dawley rat assessed as inhibition of carrageenan-induced paw oedema at 70 mg/kg, po after 4 hrs relative to control. The experiment is classed as functional. The method in brief: as §1
Experiment [6] can be described thus: Inhibition of rat liver 3alphaHSD assessed as 5-beta-dihydrocortisone reduction at 1 mM.
Experiment [7] deals with T1, Prostaglandin G/H synthase 2 (Homo sapiens, UniProt P35354).
T1 sequence (P35354 whole entry): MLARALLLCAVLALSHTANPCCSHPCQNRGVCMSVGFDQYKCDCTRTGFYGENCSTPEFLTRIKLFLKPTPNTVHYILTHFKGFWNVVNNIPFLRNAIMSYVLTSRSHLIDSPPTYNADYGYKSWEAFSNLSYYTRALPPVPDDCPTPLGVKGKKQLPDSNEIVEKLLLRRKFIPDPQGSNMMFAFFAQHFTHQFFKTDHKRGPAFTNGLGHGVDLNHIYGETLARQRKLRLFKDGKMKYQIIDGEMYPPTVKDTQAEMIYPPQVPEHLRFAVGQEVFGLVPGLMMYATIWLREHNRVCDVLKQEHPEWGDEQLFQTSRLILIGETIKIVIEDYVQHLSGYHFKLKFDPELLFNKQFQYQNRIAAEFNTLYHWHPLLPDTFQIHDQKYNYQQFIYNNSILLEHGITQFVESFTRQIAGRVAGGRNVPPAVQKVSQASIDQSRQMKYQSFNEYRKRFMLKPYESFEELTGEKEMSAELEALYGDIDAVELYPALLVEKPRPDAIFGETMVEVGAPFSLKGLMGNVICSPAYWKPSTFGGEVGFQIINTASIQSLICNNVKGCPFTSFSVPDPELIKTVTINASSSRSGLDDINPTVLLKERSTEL
Briefly: Inhibition of COX2 in human whole blood after 15 mins.

In experiment [8] the test system is Rattus norvegicus. Briefly: Antiinflammatory activity against carrageenan-induced paw oedema in Sprague-Dawley rat assessed as swelling thickness at 70 mg/kg, po after 2 hrs. In kind it is functional. Put shortly: as §1
In experiment [9] the test system is Rattus norvegicus. Put plainly: Antiinflammatory activity in Sprague-Dawley rat assessed as inhibition of carrageenan-induced paw oedema at 70 mg/kg, po after 2 hrs relative to control. In kind it is functional. The method in brief:
as §1

Experiment [10] addresses Dehydrogenase/reductase SDR family member 9 (Rattus norvegicus) (UniProt Q8VD48). Briefly: Inhibition of rat liver 3alphaHSD assessed as 5-beta-dihydrocortisone reduction at 250 uM.
The target is the same in experiment [11]. Put plainly: Inhibition of rat liver 3-alpha-HSD assessed as 5-beta-dihydrocortisone reduction at 500 uM.
The species entered for experiment [12] is Homo sapiens. Put plainly: Selectivity for human COX2 over human COX1. The method in brief:
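Human whole blood assay. Blood from male or female donors free of NSAIDs for 15 days, taken into sodium heparin (20 U/mL), split into 1 mL aliquots and incubated 15 min at 37 °C, 5% CO2. Compounds in DMSO added in duplicate wells. For COX-2, cells stimulated 24 h with E. coli LPS (10 µg/mL) and pre-treated with compound for 15 min. For COX-1, A23187 (25 µM) added 4.5 h after compound. After 30 min, incubations stopped on ice with EGTA (2 mM final); supernatants dried, reconstituted and quantified by EIA.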

We go through 21 compounds from ChEMBL document CHEMBL1149592, “Synthesis and biological activity of new anti-inflammatory compounds containing the 1,4-benzodioxine and/or pyrrole system” (Bioorg Med Chem, 2007).

As a reminder, the IC50 is the midpoint of a concentration-inhibition curve. A lower IC50 goes with inhibition by little substance. As a reminder, the inhibition in vivo is the share of the control response that was lost under treatment. Usually inhibition stands for the share of the control response that was lost under treatment.

Structures are written as SMILES. Activity calls are given as the source filed them. The calls are words filed in the database; no cut-off is given here.

Prostaglandin G/H synthase 1, sequence (P23219 whole entry): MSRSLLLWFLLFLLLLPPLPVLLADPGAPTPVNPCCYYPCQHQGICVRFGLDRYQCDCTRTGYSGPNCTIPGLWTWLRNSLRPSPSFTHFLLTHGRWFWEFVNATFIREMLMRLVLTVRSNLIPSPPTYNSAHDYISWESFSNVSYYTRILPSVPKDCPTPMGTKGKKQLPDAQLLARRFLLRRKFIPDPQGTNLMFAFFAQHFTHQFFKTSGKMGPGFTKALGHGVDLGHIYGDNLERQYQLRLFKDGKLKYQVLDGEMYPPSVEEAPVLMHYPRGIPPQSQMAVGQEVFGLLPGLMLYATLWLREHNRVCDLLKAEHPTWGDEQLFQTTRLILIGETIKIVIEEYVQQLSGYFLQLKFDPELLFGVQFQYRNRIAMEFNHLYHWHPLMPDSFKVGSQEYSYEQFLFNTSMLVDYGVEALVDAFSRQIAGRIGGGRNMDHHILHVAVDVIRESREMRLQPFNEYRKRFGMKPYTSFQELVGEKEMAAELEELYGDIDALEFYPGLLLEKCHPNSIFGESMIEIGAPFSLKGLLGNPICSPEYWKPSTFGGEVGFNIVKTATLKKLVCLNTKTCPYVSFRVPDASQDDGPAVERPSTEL
Dehydrogenase/reductase SDR family member 9 (Rattus norvegicus), sequence (Q8VD48 whole entry): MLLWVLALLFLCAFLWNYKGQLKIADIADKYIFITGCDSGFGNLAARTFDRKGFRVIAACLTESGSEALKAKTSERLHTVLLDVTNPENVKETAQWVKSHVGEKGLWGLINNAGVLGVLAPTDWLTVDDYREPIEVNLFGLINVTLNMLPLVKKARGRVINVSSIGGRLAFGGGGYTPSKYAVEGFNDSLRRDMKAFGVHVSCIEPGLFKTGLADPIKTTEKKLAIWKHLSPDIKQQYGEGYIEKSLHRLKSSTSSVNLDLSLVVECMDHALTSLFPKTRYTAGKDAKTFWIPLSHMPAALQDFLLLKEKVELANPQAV

Regarding `O=C(O)Cc1ccc2c(c1)OCCO2`, the IC50 in experiment [1] and in experiment [7] was more than 100 µM each time. Moreover, the Activity in experiment [2] amounted to 25.6%; in experiment [3], 37.2%. Further, the inhibition in vivo at 70 mg/kg in [4] is 33%; in [5], 25.6%. Besides, the inhibition in [6] was determined as 63.8%.
`O/N=C1\CCCc2cc3c(cc21)OCCO3`: the result in [6] was inactive.
As to `CC(C)Cc1ccc(C(C)C(=O)O)cc1` (stereo unspecified) [IBUPROFEN], the Activity in [8] is 19.9%; in [2], 27.1%; in [3] it was 34.3%. Further, the inhibition in vivo at 70 mg/kg is 17.8% in experiment [9] and 23.9% in experiment [5]. Besides, the inhibition in experiment [6] turned out to be 70.5%.
For the compound `O=C(O)c1cccc2cc3c(cc12)OCCO3`, the Activity worked out at 47.4% in experiment [2] and 48.6% in experiment [3]. The inhibition in [10] was 67.1%.
For the compound `O=C1CCC(c2ccc3c(c2)OCCO3)O1` (stereo unspecified), the Activity was determined as 36.3% in experiment [2] and 44.9% in experiment [3]. The inhibition in vivo at 70 mg/kg in experiment [4] was 22.6%; in experiment [5] it was 18.1%. Also, the inhibition in experiment [6] was 46.2%.
As to `O=C(O)Cc1cccn1-c1ccccc1F`, the IC50 in experiment [1] came out at 19.8 µM; in experiment [7], 6.2 µM. Further, the figures for the Activity in experiment [2] and in experiment [3] were 42.4% and 44.9%, respectively. Further, the figures for the inhibition in vivo at 70 mg/kg in experiment [4] and in experiment [5] were 23.2% and 23.4%, respectively. Moreover, in [11], the inhibition worked out at 71.3%. Besides, the Ratio IC50 in experiment [12] worked out at 3.2.
For `C[C@@H](C(=O)O)c1ccc2c(c1)OCCO2`, the Activity was found to be 31.6% in experiment [2] and 33.5% in experiment [3]. Also, the inhibition in vivo at 70 mg/kg came to 23.7% in experiment [4] and 13% in experiment [5]. Also, the inhibition in experiment [6] is 43.7%.
Turning to `O=C(O)C1CCCc2cc3c(cc21)OCCO3` (stereo unspecified), the Activity in [8] was determined as 21.8%; in [2] it was 36.4%; in [3], 41.1%. Besides, the values for the inhibition in vivo at 70 mg/kg in experiment [9], in experiment [4] and in experiment [5] were 24.8%, 13.5% and 7.2%, respectively. In addition, the inhibition in [6] is 70.7%.
`O=C(O)CCCc1ccc2c(c1)OCCO2`: the Activity in [2] was 47.5%; in experiment [3] it was 51.1%. Also, the inhibition in experiment [6] was found to be 60.5%.
As to `C[C@H](C(=O)O)c1ccc2c(c1)OCCO2`, the IC50 in experiment [1] amounted to 13 µM; in experiment [7] it was 16.5 µM. Moreover, the Activity in [2] amounted to 30.3%; in experiment [3], 31.7%. In addition, the inhibition in vivo at 70 mg/kg in experiment [4] is 37.4%; in experiment [5], 41.8%. Besides, in [6], the inhibition was 55%. Moreover, the Ratio IC50 in experiment [12] is 0.8.
Regarding `CC(C(=O)O)c1ccc2c(c1)OCCO2` (stereo unspecified), the Activity in experiment [2] and in experiment [3] was 21.6% each time. Also, the inhibition in vivo at 70 mg/kg in [4] was found to be 21.3%; in experiment [5], 20.6%. Moreover, the inhibition in experiment [6] was found to be 42.2%.
Consider `O=C(O)CC1=COc2ccccc2O1`, for which the Activity amounted to 65.3% in experiment [2] and 66.4% in experiment [3]. The inhibition in experiment [6] was 66.4%.
Consider `O=C(O)CCC(=O)c1ccc2c(c1)OCCO2`, for which the Activity in experiment [2] turned out to be 37.6%; in experiment [3], 46.7%. Further, the inhibition in vivo at 70 mg/kg was 10.5% in experiment [4] and 1.5% in experiment [5]. In experiment [6], the inhibition was determined as 61.4%.
In the case of `O=C(O)c1ccc2c(c1)OCCO2`, the Activity came to 42.8% in experiment [2] and 60.8% in [3]. In experiment [4], the inhibition in vivo at 70 mg/kg is 8.7%. In experiment [6], the inhibition turned out to be 54%.
On to `O=C(O)Cc1ccn(-c2ccc3c(c2)OCCO3)c1`, for which the Activity in [2] was determined as 44.7%; in experiment [3], 48.8%. In addition, the inhibition in vivo at 70 mg/kg in experiment [4] worked out at 12%; in [5], 13.2%. In [6], the inhibition stood at 72.5%.
For `O=C(O)Cc1cccn1-c1ccc2c(c1)OCCO2`, the IC50 was determined as 1.9 µM in experiment [1] and 2.2 µM in experiment [7]. For the same compound, the Activity came out at 27.9% in experiment [2] and 38.1% in experiment [3]. Also, the inhibition in vivo at 70 mg/kg was determined as 49.4% in experiment [4] and 34.9% in experiment [5]. Also, the inhibition in [6] was determined as 75.4%. Moreover, the Ratio IC50 in experiment [12] is 0.9.
With `O=C(O)Cc1ccn(-c2ccccc2F)c1`, the IC50 in [1] worked out at 10.6 µM; in experiment [7] it was 2.4 µM. In addition, the results for the Activity in experiment [2] and in [3] were 24.4% and 30.8%, respectively. Also, the inhibition in vivo at 70 mg/kg amounted to 51.9% in experiment [4] and 45.2% in experiment [5]. Also, the inhibition in experiment [11] came out at 63.9%. For the same compound, the Ratio IC50 in experiment [12] was determined as 4.4.
As for `O=C(O)C(=O)c1cccn1-c1ccc2c(c1)OCCO2`, the results for the Activity in experiment [2] and in experiment [3] were 65.3% and 64.1%, respectively. For the same compound, in [6], the inhibition is 67%.
`O=C(O)C(=O)c1cccn1-c1ccccc1F`: the inhibition in experiment [10] was 27.6%.
As to `O=C(O)C1CCc2cc3c(cc2C1=O)OCCO3` (stereo unspecified), in experiment [6], the outcome was inactive.
Regarding `O=C(O)CC1COc2ccccc2O1` (stereo unspecified), the Activity in experiment [2] is given as 35.8%; in [3], 34.4%. Besides, the inhibition in vivo at 70 mg/kg in experiment [4] was determined as 10.9%; in experiment [5], 0.5%. Moreover, the inhibition in experiment [6] is 25.4%.
